Source: ChEMBL document CHEMBL5030529, “Rationally Modified Antimicrobial Peptides from the N-Terminal Domain of Human RNase 3 Show Exceptional Serum Stability” (J Med Chem, 2021)
≈ marks a conversion by molar mass, not a printed value. Calls of active or inactive are those of the source. The calls are words filed in the database; no cut-off is given here.

Key:
Pseudomonas sp. = assay: Antimicrobial activity against Pseudomonas sp assessed as bacterial growth inhibition incubated in presence of serum for 24 hrs; type: functional
In short: (§1)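 Broth microdilution in polypropylene plates in Mueller-Hinton medium, inoculum 5 × 10^5 CFU/mL, 37 °C for 24 h. […] MIC is the lowest peptide concentration with no growth. Values are the mean of three independent studies.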

Shigella flexneri = assay: Antimicrobial activity against Shigella flexneri assessed as bacterial growth inhibition incubated in presence of serum for 24 hrs; type: functional; in short: as §1
Cell membrane [1] = assay: Induction of membrane depolarization in Escherichia coli at 0.4 uM incubated 20 to 30 mins under dark by Eclipse fluorescence spectrometry; type: subcellular; details: time 20-30 min
In short: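 Exponential-phase E. coli (OD 0.2–0.4) was washed in 5 mM HEPES, 20 mM glucose, 100 mM KCl, pH 7.2, and resuspended to OD 0.05. DiSC3(5) was added at 0.4 μM final and equilibrated in the dark for 20–30 min to a stable baseline. Peptide was then added and dye release was followed by fluorescence at ex 625 nm / em 666 nm.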

Salmonella enterica = assay: Antimicrobial activity against Salmonella enterica assessed as bacterial growth inhibition incubated in presence of serum for 24 hrs; type: functional; in short: as §1
[2] = Stability in human serum assessed as half life by LC-MS analysis; type: ADME, cell-free
In short: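 1 mM peptide stocks in water were mixed 1:1 (v/v) with human serum. Aliquots were taken at set times and digestion was stopped by acetonitrile precipitation. Serum proteins were removed by centrifugation, and intact peptide and fragments in the supernatant were analysed by LC–MS. Half-life values are the mean of three independent studies.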

[3] = Hemolytic activity in horse RBC assessed as hemolysis at 250 uM relative to control; type: ADME, tissue-based, Equus caballus; details: erythrocyte
In short: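 Horse erythrocytes were diluted 10-fold in PBS and washed by three spins at 800g. They were incubated with peptides for 4 h at 37 °C, and supernatant absorbance was read at 540 nm. Percent hemolysis is relative to total lysis with 1% Triton X-100. Values are the mean of three independent studies.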

Escherichia coli [4] = assay: Antimicrobial activity against Escherichia coli assessed as bacterial growth inhibition incubated for 24 hrs
Acinetobacter baumannii [5] = assay: Antimicrobial activity against Acinetobacter baumannii assessed as bacterial growth inhibition incubated for 24 hrs
Cell membrane [6] = assay: Induction of membrane damage in Escherichia coli assessed as loss of membrane integrity by measuring blebs at 10 uM incubated for 2 hrs by Electron scanning microscopy; type: subcellular
In short: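 E. coli was grown in LB at 37 °C to OD600 0.4 and exposed to 10 μM peptide for 2 h at room temperature. Cells were collected on 0.1 μm filters, fixed in 2.5% glutaraldehyde in cacodylate buffer pH 7.4 and post-fixed in 1% OsO4. Samples were dehydrated in ethanol, coated with gold–palladium and imaged at 15 kV.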

MRC5 = assay: Cytotoxicity against human MRC5 cells assessed as cell growth inhibition measured after 4 hrs by MTT assay; type: cell-based; details: MRC5, 4 h
In short: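 MRC-5 fibroblasts were grown in MEMα with 10% FBS, seeded at 3 × 10^4 cells/well and left overnight to adhere. Cells were exposed to two-fold peptide serial dilutions for 4 h, then given medium with MTT at 0.4 mg/mL for 150 min. Formazan was dissolved in DMSO and read at 600 nm. Values are the mean of three independent studies.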

[7] = Retention time of the compound by HPLC analysis; type: physicochemical
In short: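 Analytical RP-HPLC on a C18 column (4.6 × 50 mm, 3 μm) with a linear gradient of 0–60% acetonitrile (0.036% TFA) into water (0.045% TFA) over 15 min. Flow was 1 mL/min with UV detection at 220 nm.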

Escherichia coli [8] = assay: Antimicrobial activity against clinical isolate Escherichia coli 116878 assessed as bacterial growth inhibition incubated in presence of serum for 24 hrs; type: functional; in short: as §1
Acinetobacter baumannii [9] = assay: Antimicrobial activity against clinical isolate Acinetobacter baumannii 3879 assessed as bacterial growth inhibition incubated in presence of serum for 24 hrs; type: functional; in short: as §1
Acinetobacter baumannii [10] = assay: Antimicrobial activity against clinical isolate Acinetobacter baumannii 3880 assessed as bacterial growth inhibition incubated in presence of serum for 24 hrs; type: functional; in short: as §1
Acinetobacter baumannii [11] = assay: Antimicrobial activity against clinical isolate Acinetobacter baumannii 3862 assessed as bacterial growth inhibition incubated in presence of serum for 24 hrs; type: functional; in short: as §1
Salmonella typhimurium [12] = assay: Antimicrobial activity against clinical isolate Salmonella typhimurium 324 assessed as bacterial growth inhibition incubated in presence of serum for 24 hrs; type: functional, Salmonella enterica subsp. enterica serovar Typhimurium; details: Salmonella enterica; in short: as §1
Pseudomonas aeruginosa [13] = assay: Antimicrobial activity against clinical isolate Pseudomonas aeruginosa 827651 assessed as bacterial growth inhibition incubated in presence of serum for 24 hrs; type: functional; in short: as §1
Salmonella typhimurium [14] = assay: Antimicrobial activity against clinical isolate Salmonella typhimurium 365 assessed as bacterial growth inhibition incubated in presence of serum for 24 hrs; type: functional, Salmonella enterica subsp. enterica serovar Typhimurium; details: Salmonella enterica; in short: as §1
Acinetobacter baumannii [15] = assay: Antimicrobial activity against clinical isolate Acinetobacter baumannii 3878 assessed as bacterial growth inhibition incubated in presence of serum for 24 hrs; type: functional; in short: as §1
Escherichia coli [16] = assay: Antimicrobial activity against clinical isolate Escherichia coli cf073 assessed as bacterial growth inhibition incubated in presence of serum for 24 hrs; type: functional; in short: as §1
Pseudomonas aeruginosa [17] = assay: Antimicrobial activity against clinical isolate Pseudomonas aeruginosa 827632 assessed as bacterial growth inhibition incubated in presence of serum for 24 hrs; type: functional; in short: as §1

| Compound | MIC (Pseudomonas sp.) [µM] | MIC (Shigella flexneri) [µM] | Activity (Cell membrane [1]) | MIC (Salmonella enterica) [µM] | half-life [2] [min] | Activity [3] [%] | MIC (Escherichia coli [4]) [µM] | MIC (Acinetobacter baumannii [5]) [µM] | Activity (Cell membrane [6]) | IC50 (MRC5) [µM] | Retention_time [7] [min] | MIC (Escherichia coli [8]) [µM] | MIC (Acinetobacter baumannii [9]) [µM] | MIC (Acinetobacter baumannii [10]) [µM] | MIC (Acinetobacter baumannii [11]) [µM] | MIC (Salmonella typhimurium [12]) [µM] | MIC (Pseudomonas aeruginosa [13]) [µM] | MIC (Salmonella typhimurium [14]) [µM] | MIC (Acinetobacter baumannii [15]) [µM] | MIC (Escherichia coli [16]) [µM] | also measured |
| --- | --- | --- | --- | --- | --- | --- | --- | --- | --- | --- | --- | --- | --- | --- | --- | --- | --- | --- | --- | --- | --- |
| CC[C@H](C)[C@H](NC(=O)[C@H](C)NC(=O)[C@H](CCCN)NC(=O)[C@H](CCSC)NC(=O)[C@H](C)NC(=O)[C@@H](NC(=O)[C@@H](NC(=O)[C@H](CCCN)NC(=O)[C@@H]1CCCN1C(=O)[C@H](CO)NC(=O)[C@@H](NC(=O)[C@H](Cc1c[nH]cn1)NC(=O)[C@H](CCC(N)=O)NC(=O)[C@@H](NC(=O)[C@H](C)NC(=O)[C@H](Cc1ccccc1)NC(=O)[C@H](Cc1c[nH]c2ccccc12)NC(=O)[C@H](CCC(N)=O)NC(=O)[C@H](C)NC(=O)[C@H](CCCN)NC(=O)[C@@H](NC(=O)[C@H](Cc1ccccc1)NC(=O)[C@@H]1CCCN1C(=O)[C@@H](N)CCCN)[C@@H](C)O)[C@@H](C)CC)[C@@H](C)CC)[C@@H](C)O)[C@@H](C)CC)C(=O)N[C@@H](CC(N)=O)C(=O)N[C@@H](CC(N)=O)C(=O)N[C@@H](Cc1ccc(O)cc1)C(=O)N[C@@H](CCCN)C(=O)N[C@@H](Cc1c[nH]c2ccccc12)C(=O)N[C@@H](CCCN)C(=O)O | 6.25 | 12.5 | Active | 25 | 29.1 | 10 | 6.25 (≈ 21.9 µg/mL) | 6.25 (≈ 21.9 µg/mL) | Active | 113 | 8.4 |  |  |  |  |  |  |  |  |  |  |
| CC[C@H](C)[C@H](NC(=O)[C@H](C)NC(=O)[C@H](CCCN)NC(=O)[C@H](CCSC)NC(=O)[C@H](C)NC(=O)[C@@H](NC(=O)[C@@H](NC(=O)[C@H](CCCN)NC(=O)[C@@H]1CCCN1C(=O)[C@H](CO)NC(=O)[C@@H](NC(=O)[C@H](Cc1c[nH]cn1)NC(=O)[C@H](CCC(N)=O)NC(=O)[C@@H](NC(=O)[C@H](C)NC(=O)[C@H](Cc1ccccc1)NC(=O)[C@H](Cc1c[nH]c2ccccc12)NC(=O)[C@H](CCC(N)=O)NC(=O)[C@H](C)NC(=O)[C@H](CCCN)NC(=O)[C@@H](NC(=O)[C@H](Cc1ccccc1)NC(=O)[C@H]1CCCN1C(=O)[C@H](N)CCCN)[C@@H](C)O)[C@@H](C)CC)[C@@H](C)CC)[C@@H](C)O)[C@@H](C)CC)C(=O)N[C@@H](CC(N)=O)C(=O)N[C@@H](CC(N)=O)C(=O)N[C@@H](Cc1ccc(O)cc1)C(=O)N[C@@H](CCCN)C(=O)N[C@@H](Cc1c[nH]c2ccccc12)C(=O)N[C@@H](CCCN)C(=O)O | 1.56 | 6.25 | Active | 25 | > 480 | 3.6 | 3.13 (≈ 11 µg/mL) | 6.25 (≈ 21.9 µg/mL) | Active | 170 | 10.8 | 6.25 | 1.56 | 6.25 | 0.78 | 25 | 100 | 25 | 0.78 | 3.13 | MIC (Pseudomonas aeruginosa [17]): 25 µM |
| H-RPFTRAQWFAIQHISPRTIAMRAINNYRWR-OH | 1.56 | 3.13 | Active | 12.5 | 12.3 | 44 | 1.56 | 1.56 | Active | 23 | 8.9 | 6.25 | 1.56 | 1.56 | 0.78 | 6.25 | 25 | 6.25 | 1.56 | 3.13 | MIC (Pseudomonas aeruginosa [17]): 12.5 µM |
